Results taken from paper PMC12118959 (Toxicological Sciences, 2025).
Structures can show the parent of a compound that is named as a salt.

How the values were obtained:
[1] = test system: NaV1.5; settings: read-out: NaV1.5 IC50; ref Wang et al. 2010; cited from earlier work
[2] = test system: 3D ECTs; experiment: Contractility; format: cell-based, human; settings: for MEC (minimum effective concentration), active force: serum-free, paced at 1 Hz, 15 min per concentration
How it was run: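 Tissues were built from iCell cardiomyocytes plus human ventricular cardiac fibroblasts in hydrogel on Biowire II wires. After 30 min chamber equilibration, a 30-s baseline video was recorded, then a second one 10 min after a medium-pipetting step. Test compound in DMSO was added cumulatively at 3 or 4 rising concentrations (final DMSO 0.001–0.1%), 15 min each, with a 30-s video per concentration. n=6–9 tissues, one compound per tissue.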

[3] = test system: 2D hiPSC-CMs; experiment: Motion-field imaging contractility; format: cell-based, human; settings: for MEC (minimum effective concentration), maximum contraction speed: serum-containing medium, concentration for 1.08-fold increase or 0.92-fold decrease
How it was run: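 Thawed iCell hiPSC-CMs were re-plated on day 7 onto a ~3 mm fibronectin spot and cultured 5–9 days at 37°C, 5% CO2, with serum-containing medium overnight before recording. Phase-contrast video at 4x, 150 frames/s, analysed by block-matching. After sham baseline, cumulative additions from 1,000-fold DMSO stocks (final DMSO 0.1–0.4% v/v), 15 min each, 10-s videos; 4–5 wells. MEC by four-parameter log fit, 1.08/0.92-fold cutoffs.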

[4] = test system: CaV1.2; settings: read-out: CaV1.2 IC50; ref Ando et al. 2017; cited from earlier work
[5] = test system: hERG; settings: read-out: hERG IC50; ref Sube and Ertel 2017; cited from earlier work
[6] = test system: 2D hiPSC-CMs; settings: ref Okai et al. 2020; cited from earlier work
[7] = test system: 3D ECTs; settings: read-out: EC50, positive inotropic effect; same 3D ECT model; ref Feric et al. 2019; cited from earlier work
[8] = test system: aligned hiPSC-CMs; settings: ref Satsuka et al. 2024; cited from earlier work

| Compound | MEC (minimum effective concentration), active force [2] | MEC (minimum effective concentration), maximum contraction speed [3] | Concentration up to which no effect on active force was observed [2] | further results |
| --- | --- | --- | --- | --- |
| CC(C)NCC(O)COc1cccc2ccccc12 (racemic) [Propranolol, (±)-propranolol hydrochloride] | 3.0 µM |  |  | IC50 [1]: 3 µM; MEC (minimum effective concentration), active force ([2]; listed as propranolol): ~3 µM |
| Nc1cc(-c2ccncc2)c[nH]c1=O [Amrinone, amrinone] |  | >100 µM |  |  |
| CC(=O)Oc1ccccc1C(=O)O [Aspirin, acetylsalicylic acid] | >300 µM | >300 µM | 300 µM |  |
| C[C@H](CS)C(=O)N1CCC[C@H]1C(=O)O [Captopril, captopril] | >100 µM | >100 µM | 100 µM |  |
| CN/C(=N/CCSCc1nc[nH]c1C)NC#N [Cimetidine, cimetidine] | >100 µM | >100 µM | 100 µM |  |
| COc1ccc(Cl)cc1C(=O)NCCc1ccc(S(=O)(=O)NC(=O)NC2CCCCC2)cc1 [Glibenclamide, glyburide] | >100 µM | >100 µM |  |  |
| O=C(CCCN1CCC(O)(c2ccc(Cl)cc2)CC1)c1ccc(F)cc1 [Haloperidol, haloperidol] | 0.30 µM | >0.10 µM |  | IC50 [4]: 1.3 µM; Concentration at which irregular beating was induced [3]: above 0.10 µM |
| CC(C)NCC(O)c1ccc(O)c(O)c1 (stereo not shown) [Isoproterenol, isoproterenol] | <0.00010 µM |  |  | MEC, positive inotropic effect (maximum contraction speed) [3]: 0.35 nM; MEC, positive inotropic effect (active force) [2]: below 0.1 nM |
| Cc1ccc(N(CC2=NCCN2)c2cccc(O)c2)cc1 [Phentolamine, phentolamine hydrochloride] |  | >0.30 µM | 3.0 µM | IC50 [5]: 0.85 µM |
| COc1ccc(-c2nc3ccc(C4=NNC(=O)CC4C)cc3[nH]2)cc1 (stereo not shown) [Pimobendan, pimobendan] |  | >60 µM |  |  |
| CC[C@H](C)C(=O)O[C@H]1C[C@H](O)C=C2C=C[C@H](C)[C@H](CC[C@@H](O)C[C@@H](O)CC(=O)O)[C@H]21 [Pravastatin, pravastatin] | >100 µM | >100 µM | 100 µM |  |
| CCOc1ccccc1OCCN[C@H](C)Cc1ccc(OC)c(S(N)(=O)=O)c1 [Tamsulosin, tamsulosin] | 3.0 µM | >3.0 µM | 1.0 µM |  |
| CN(C)C/C=C(/c1ccc(Br)cc1)c1cccnc1 [Zimelidine, zimelidine] |  | >0.10 µM | 3.0 µM |  |
| CC(CCc1ccc(O)cc1)NCCc1ccc(O)c(O)c1 (stereo not shown) [dobutamine] |  |  |  | Inotropic effect in 2D hiPSC-CMs (previous study) [6]: positive inotropic effect |
| Cc1[nH]c(=O)c(C#N)cc1-c1ccncc1 [milrinone] |  |  |  | EC50 [7]: 0.0016 µM; Inotropic effect in aligned hiPSC-CMs [8]: remained undetectable |
